Consider 71 compounds from ChEMBL document CHEMBL4513216, “Probing the Open Global Health Chemical Diversity Library for Multistage-Active Starting Points for Next-Generation Antimalarials” (ACS Infect Dis, 2020).

The nature of this series: Toxicity liver stage against HepG2, at 10uM. Set-up: test concentration 10 uM, cell line HepG2-A16-CD81EGFP. Type of series: cell-based. Particulars: human, HepG2-A16-CD81EGFP cells; read-out: INHIBITION
The method in brief:
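Uninfected HepG2-A16-CD81EGFP cells, 3 × 10^3 per well, 1536-well, plated on prespotted compound at 10 μM final, parasite-free screening media added to match infected plates; puromycin 10 μM positive, DMSO 0.5% negative; run in parallel with 48 h PbLuc assay at 37 °C, 5% CO2; viability by CellTiter-Glo luminescence, normalized to controls.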
In the case of `CN(C)c1ccc(C(=O)N2CCN(Cc3cscn3)CC2)cc1F`, the cytotoxicity at 10 µM is -11.7%.

For the compound `CCc1ncc2c(n1)CN(Cc1cccc3c1OCCO3)CC2`, the cytotoxicity at 10 µM is -8.42%.

Regarding `COC(C)c1noc(CN(C)c2nccnc2C#N)n1` (stereo unspecified), the cytotoxicity at 10 µM stood at 0.462%.

Take `Fc1ccc(CN2CCC(F)(F)C3(CCN(c4cnccn4)C3)C2)cc1` (stereo unspecified): the cytotoxicity at 10 µM is 8.62%.

As for `Cc1cccc(C(C(=O)N(C)CCc2cn[nH]c2)N(C)C)c1` (stereo unspecified), the cytotoxicity at 10 µM was -8.06%.

`CC(C)C1CN(C(=O)Nc2cnn(CC(F)F)c2)CCO1` (stereo unspecified): the cytotoxicity at 10 µM turned out to be 8.52%.

With `CN1CCc2ccc(NCc3cscn3)cc2C1=O`, the cytotoxicity at 10 µM is -2.43%.

`CN(C)CCO[C@H]1C[C@@H](O)C12CCN(c1nccc3ccccc13)CC2`: the cytotoxicity at 10 µM stood at 2.2%.

Turning to `COCc1cc(N2CCOCC2)n2nccc2n1`, the cytotoxicity at 10 µM was -1.98%.

Consider `CCN(CC)C(=O)[C@@H]1C[C@H](N)CN1c1nnc(-c2ccccc2)s1`, for which the cytotoxicity at 10 µM was -51.7%.

In the case of `Cc1ccc(CN(C)C(=O)C(C)n2ccnc2C(C)C)o1` (stereo unspecified), the cytotoxicity at 10 µM worked out at 5.99%.

For `COc1cccc(COc2nc(C(C)C)no2)c1`, the cytotoxicity at 10 µM was -42.4%.

With `NC(=O)C1CCN(C(=O)CCCc2ccc(Cl)c(Cl)c2)CC1`, the cytotoxicity at 10 µM is 5.34%.

Take `CC(C)c1nc(-c2cc(C(=O)NCCCO)c3ccccn23)cs1`: the cytotoxicity at 10 µM was found to be 9.7%.

As to `CCN1CCN(C(C)CNC(=O)Nc2nnc(C)s2)CC1` (stereo unspecified), the cytotoxicity at 10 µM was -12.2%.

Take `CCOc1ccc(-n2nnc(C(=O)O)c2-c2ccccn2)cc1`: the cytotoxicity at 10 µM is -9.31%.

For the compound `O=C(O)c1csc(S(=O)(=O)N2CCN(Cc3c(F)cccc3Cl)CC2)c1`, the cytotoxicity at 10 µM was -2.56%.

Turning to `O=C1CC2(CCN(Cc3ncc[nH]3)CC2)CN1Cc1cc(F)cc(F)c1`, the cytotoxicity at 10 µM is -5.53%.

As for `O=C(CN1CCCC1Cn1cncn1)Nc1ccnn1C1CCCC1` (stereo unspecified), the cytotoxicity at 10 µM is -1.07%.

In the case of `O=C(Nc1nncs1)c1ccc(O)nc1`, the cytotoxicity at 10 µM was -6.37%.

For the compound `COc1ccccc1CNCc1nn(-c2ccccc2)c2c1CCC2`, the cytotoxicity at 10 µM was 34.4%.

Consider `Cc1ccc(NC(=O)Cc2c(C)nc3c(c2C)c(=O)[nH]n3C)cc1F`, for which the cytotoxicity at 10 µM turned out to be 6.87%.

As for `CS(=O)(=O)N1CCN(C(=O)c2[nH]c3ccc(Cl)cc3c2Cl)CC1`, the cytotoxicity at 10 µM is 24.6%.

For `CNc1cc(C)nc(-c2cc(NC3CCNCC3)nc3[nH]ccc23)n1`, the cytotoxicity at 10 µM is -2.98%.

With `CC(C)(C(=O)NCCCC(N)=O)c1cccc(Br)c1`, the cytotoxicity at 10 µM was determined as 4.23%.

With `CC(C)CN1C(=O)CO[C@@H]2CN(C(=O)CC(F)(F)F)C[C@H]21`, the cytotoxicity at 10 µM is -1.74%.

Regarding `CCc1noc(C(C)N2CCC(NS(=O)(=O)c3cccs3)CC2)n1` (stereo unspecified), the cytotoxicity at 10 µM came to 8.45%.

For the compound `CCOc1cc(Cl)ccc1CNC(=O)c1ccc(=O)n(C)c1`, the cytotoxicity at 10 µM was -4.01%.

On to `CN(C)c1ncc(C2Nc3cc(Cl)ccc3C3=NCCCN32)cn1` (stereo unspecified), for which the cytotoxicity at 10 µM is -32%.

For the compound `CN(C)Cc1cc(CC2(NCc3ccc(C#N)cc3)COC2)no1`, the cytotoxicity at 10 µM was -5.96%.

For `O=C(c1cc(C2CCCC2)no1)N1CC(O)C1`, the cytotoxicity at 10 µM is -1.57%.

On to `COC(=O)CC(c1ccc(OC)c(OC)c1)c1oc(C)cc(=O)c1O` (stereo unspecified), for which the cytotoxicity at 10 µM stood at 16.8%.

On to `O=C1NCC(C(=O)Nc2ncc(Cc3ccc(F)cc3F)s2)N1` (stereo unspecified), for which the cytotoxicity at 10 µM was -4.01%.

Consider `NC(=O)CCn1cc(CNCCCc2csc(N)n2)c2ccccc21`, for which the cytotoxicity at 10 µM came to 3.1%.

With `Cc1cccc(CN2C(=O)CC[C@H]3[C@@H]2CCN3CC(=O)N(C)C)n1`, the cytotoxicity at 10 µM was -71.7%.

As to `O=C(Cn1cc(C2CC2)nn1)NC(c1ccc(Cl)cc1)C1CC1` (stereo unspecified), the cytotoxicity at 10 µM is 2.16%.

On to `COc1cc(C)c(C)cc1S(=O)(=O)N(C)CC(=O)Nc1ccon1`, for which the cytotoxicity at 10 µM is 2.74%.

Regarding `COC(=O)c1ccccc1NC(=O)c1nc2ccccc2n(C)c1=O`, the cytotoxicity at 10 µM is -9.99%.

Take `CCOCCNC(=O)c1ccn(S(=O)(=O)c2ccc(C)cc2)c1`: the cytotoxicity at 10 µM was -3.18%.

Take `CNC(=O)[C@H]1C[C@H]2OCC[C@H]2N(Cc2cccc3ccccc23)C1`: the cytotoxicity at 10 µM came out at 7.67%.

On to `CCC(NC(=O)C1CCN(S(C)(=O)=O)CC1)c1ccc(OC)cc1` (stereo unspecified), for which the cytotoxicity at 10 µM is -1.82%.

In the case of `O=C(c1ccccc1-n1cnnn1)N1CCC2(CC1)OCCO2`, the cytotoxicity at 10 µM was 1.5%.

In the case of `O=C(c1cscn1)N1CCCC12CCCN(S(=O)(=O)c1ccccc1)C2` (stereo unspecified), the cytotoxicity at 10 µM was determined as 4.35%.

For `Cc1nn2c(-c3snnc3C)nnc2s1`, the cytotoxicity at 10 µM is -4.19%.

`O=C(C1CC=CC1)N1C[C@@H]2CN(Cc3ccsc3)CCO[C@@H]2C1`: the cytotoxicity at 10 µM is -87.4%.

Take `O=C(Cn1cccc1)NCC1CCN(Cc2cc3ccccc3[nH]2)C1` (stereo unspecified): the cytotoxicity at 10 µM stood at 12.6%.

As to `Cn1cccc1C(=O)N1C[C@H]2CN(Cc3cccc(F)c3)C[C@H]2C1`, the cytotoxicity at 10 µM was -1.1%.

Turning to `Cc1nn(CC(O)CN2CCc3ccccc3C2)c(=O)c2ccccc12` (stereo unspecified), the cytotoxicity at 10 µM is 11.1%.

For the compound `CCc1nnc(CN(C)C[C@@H]2CCCN3CCCC[C@H]23)o1`, the cytotoxicity at 10 µM turned out to be 1.52%.

Take `O=C(NCCn1cnc(C2CCCC2)cc1=O)NCc1cccs1`: the cytotoxicity at 10 µM is -7.05%.

As to `CCn1cc2[nH]c(OC)c(CNC(=O)CCC3CCCC3)cc-2c1=O`, the cytotoxicity at 10 µM is -3.28%.

For the compound `CS(=O)(=O)NCc1ncn2c1CN(C(=O)C1CCCO1)CCC2` (stereo unspecified), the cytotoxicity at 10 µM is -110%.

Consider `Cn1cccc1C(=O)N1CC[C@@]2(O)CCN(S(C)(=O)=O)C[C@H]2C1`, for which the cytotoxicity at 10 µM was -10.7%.

For `c1cc(-c2cc(C3CCN(Cc4cncnc4)C3)ccn2)ccn1` (stereo unspecified), the cytotoxicity at 10 µM is -0.969%.

Regarding `COCCN1C(=O)CCC12CCC(NCc1ccc(OC)cc1)CC2` (stereo unspecified), the cytotoxicity at 10 µM came out at 11.5%.

For `Cc1ccc(CSc2ncc(Br)c(C(=O)O)n2)cc1`, the cytotoxicity at 10 µM was -2.3%.

For the compound `O=S(=O)(c1cccnc1)N1CCCC1COc1ccccc1` (stereo unspecified), the cytotoxicity at 10 µM is -9.32%.

As for `Cc1nn(C)c(Cl)c1C1CCCN1C(=O)c1ccoc1C` (stereo unspecified), the cytotoxicity at 10 µM was -8.18%.

With `Cn1ncc2c1C(COCC1CC1)CN(Cc1ccncc1)C2` (stereo unspecified), the cytotoxicity at 10 µM came out at 7.22%.

With `COc1ccc2cc(CNc3c(C)nn(C(C)C)c3C)ccc2c1`, the cytotoxicity at 10 µM is -56.6%.

On to `COCC(=O)N1CCN(C)C(=O)C(Cc2ccc(-c3cccs3)cc2)C1` (stereo unspecified), for which the cytotoxicity at 10 µM was 1.74%.

For `NC1CCCc2nc(-c3ccccc3)ncc21` (stereo unspecified), the cytotoxicity at 10 µM was found to be 4.93%.

Take `CCN1CCC(CC(=O)NC[C@H]2CCc3ccccc3O2)CC1`: the cytotoxicity at 10 µM is -28.4%.

Consider `CCCc1nnc(NC(=O)NC2CCOc3ccccc32)s1` (stereo unspecified), for which the cytotoxicity at 10 µM turned out to be 3.72%.

With `CC1CN(C(=O)NCCNc2cnccn2)CCO1` (stereo unspecified), the cytotoxicity at 10 µM stood at 5.31%.

Take `CCN(CC)C(=O)c1nnn(Cc2ccccc2)c1OC`: the cytotoxicity at 10 µM turned out to be 10.3%.

Consider `CCN1C(=O)CC[C@@H]2[C@H]1CCN2C(=O)Cc1cccc(OC)c1`, for which the cytotoxicity at 10 µM is 0.657%.

As for `O=C1CC2(CCSC2)C(=O)N1Cc1coc(-c2cccc(F)c2)n1` (stereo unspecified), the cytotoxicity at 10 µM is -0.237%.

`CC(C)C(=O)N1CCN(CCOc2cccc(C#N)c2)CC1`: the cytotoxicity at 10 µM turned out to be 10.8%.

Consider `CCCc1noc(CN2CCC(C(=O)Nc3cnn(CC)c3)CC2)n1`, for which the cytotoxicity at 10 µM was -0.988%.

Regarding `CC(C)Cc1nc(COc2ccc(N(C)C(N)=O)cc2)no1`, the cytotoxicity at 10 µM stood at 30.5%.
